From ChEMBL document CHEMBL1140158, “Soluble 3',6-substituted indirubins with enhanced selectivity toward glycogen synthase kinase -3 alter circadian period” (J Med Chem, 2008) come the findings set out here.

The test system of one data set is SH-SY5Y. Briefly: Cytotoxicity against human SH-SY5Y cells after 48 hrs by MTS reduction assay. It is filed as cell-based. (In general: Formazan colour is commonly taken as a measure of viable cells.)
The target of data set [1] is T1, Glycogen synthase kinase-3 (Homo sapiens, UniProt P49840+P49841). As to the kind of experiment: Inhibition of GSK3-mediated beta-catenin phosphorylation in human SH-SY5Y cells in presence of MG132 by ELISA. (In general: In an ELISA, binding on a coated surface is turned into a signal by an enzyme label.)
T1 sequence (P49840 whole entry, looked up): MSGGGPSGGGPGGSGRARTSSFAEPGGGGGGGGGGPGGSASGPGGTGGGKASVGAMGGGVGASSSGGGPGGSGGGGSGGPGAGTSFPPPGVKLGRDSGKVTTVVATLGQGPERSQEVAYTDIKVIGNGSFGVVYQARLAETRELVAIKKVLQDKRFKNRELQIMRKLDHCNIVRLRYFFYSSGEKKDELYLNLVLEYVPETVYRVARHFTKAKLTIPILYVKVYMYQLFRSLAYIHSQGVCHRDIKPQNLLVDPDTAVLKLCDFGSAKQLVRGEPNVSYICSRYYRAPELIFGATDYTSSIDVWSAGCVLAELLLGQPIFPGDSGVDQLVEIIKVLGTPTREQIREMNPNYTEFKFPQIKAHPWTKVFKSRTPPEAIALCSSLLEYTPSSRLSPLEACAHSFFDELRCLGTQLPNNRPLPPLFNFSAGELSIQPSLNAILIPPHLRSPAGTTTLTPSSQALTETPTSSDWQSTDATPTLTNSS
T1 sequence (P49841 whole entry, looked up): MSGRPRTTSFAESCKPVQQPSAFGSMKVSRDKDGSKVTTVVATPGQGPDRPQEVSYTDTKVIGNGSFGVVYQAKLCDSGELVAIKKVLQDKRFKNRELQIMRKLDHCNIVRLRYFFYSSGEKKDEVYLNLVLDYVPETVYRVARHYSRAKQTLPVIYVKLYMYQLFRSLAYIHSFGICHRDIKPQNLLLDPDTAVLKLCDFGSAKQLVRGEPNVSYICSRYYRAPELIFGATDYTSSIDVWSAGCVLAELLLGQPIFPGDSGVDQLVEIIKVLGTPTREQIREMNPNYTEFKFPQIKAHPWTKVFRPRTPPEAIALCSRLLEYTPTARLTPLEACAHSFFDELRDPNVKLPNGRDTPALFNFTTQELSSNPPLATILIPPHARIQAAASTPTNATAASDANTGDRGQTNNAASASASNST
Data set [2] in a line: Solubility in water. It is filed as physicochemical. The method in brief:
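Excess solid in double-distilled water was sonicated 5 min, then stirred overnight to equilibrium at 25 ± 0.1 °C and centrifuged. Supernatant absorbance was read at 515–518 nm and quantified against per-compound standard reference curves.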

A short description of data set [3]: Dissociation constant, pKa of the compound. It is filed as physicochemical.
The nature of data set [4]: Lipophilicity, log D of the compound. The following applies: octanol/water. Type of data set: physicochemical.
For data set [5], the target named is T1, Glycogen synthase kinase-3. Briefly: Inhibition of GSK3-mediated beta-catenin phosphorylation in human SH-SY5Y cells in presence of MG132 by Western blot analysis. On the technique in general: Immunoblotting shows a protein as a band on a membrane.
The nature of data set [6]: Inhibition of human recombinant CDK5/p25 expressed in Escherichia coli.
In data set [7] the test system is Glycogen synthase kinase-3 (Sus scrofa). As to the kind of experiment: Inhibition of pig GSK3alpha/beta.
The subject of another data set is Rat1. As to the kind of experiment: Effect on circadian rhythm in Pper2::Fluc transfected Rat1 cells assessed as shortening of period length at 10 uM. Type of data set: functional, cell-based. The following applies: Rattus norvegicus. In short, it runs like this:
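Rat-1 fibroblasts stably carrying PPer2::Fluc, grown to confluence, synchronized with 0.1 μM dexamethasone (1 h in Experimental, 2 h in legend), then moved to phenol-red-free assay medium with 0.1 mM luciferin. Compounds at 10 μM added before dish sealing and left continuously; DMSO solvent control. Luminescence recorded 4–5 days or more; period derived by regression analysis.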

Molecules are shown by their SMILES. Calls of active or inactive are those of the source. The rule behind the calls is not given here.

On to `O=C1Nc2cc(Br)ccc2/C1=C1/Nc2ccccc2/C1=N\OCCN1CCNCC1`, for which the values for the IC50 (in the data set on SH-SY5Y (sh-sy5y); in data set [1]) were 13200 nM and 150 nM, respectively.
Take `CN(C)CCO/N=C1/C(=C2/C(=O)Nc3cc(Br)ccc32)Nc2ccccc21.Cl`: the thermodynamic solubility in data set [2] was determined as 141 µg/mL. For the same compound, the pKa in data set [3] turned out to be 8.59. Besides, the logD in data set [4] is 1.69.
As to `Cn1c(O)c(-c2[nH]c3ccccc3c2N=O)c2ccc(Br)cc21`, the outcome in data set [5] was inactive.
In [2], `Cl.Cl.O=C1Nc2cc(Br)ccc2/C1=C1/Nc2ccccc2/C1=N\OCCN1CCN(CCO)CC1` displayed a solubility (thermodynamic) of 1140 µg/mL. The pKa in data set [3] was 7.65. Also, the logD in data set [4] came to 1.41.
In turn, `Cl.Cl.O=C1Nc2cc(Br)ccc2/C1=C1/Nc2ccccc2/C1=N\OCCN1CCN(CCOCCO)CC1` registered a thermodynamic solubility in [2] of 4250 µg/mL. The compound further had a pKa in data set [3] of 7.58. Also, the IC50 came to 97600 nM with SH-SY5Y (Homo sapiens, SH-SY5Y, 48 h); 330 nM in data set [6]; 33 nM in data set [7]. In data set [4], this compound yielded a logD of 1.46.
Turning to `CCN(CC)CCO/N=C1/C(=C2/C(=O)Nc3cc(Br)ccc32)Nc2ccccc21`, the IC50 in the data set with SH-SY5Y (sh-sy5y) came out at 78000 nM; in data set [6] it was 20 nM; in data set [7], 35 nM.
`Cl.Cl.O=C1Nc2cc(Br)ccc2/C1=C1/Nc2ccccc2/C1=N\OCCN1CCNCC1`: the solubility (thermodynamic) in data set [2] is 1610 µg/mL. The pKa in data set [3] turned out to be 8.85. In addition, the results for the IC50 (with SH-SY5Y (sh-sy5y); in data set [1]; in data set [6]) were 5900 nM, 220 nM and 180 nM, respectively. Besides, the log distribution coefficient (logD) in data set [4] is -0.87.
As for `O=C1Nc2cc(Br)ccc2/C1=C1/Nc2ccccc2/C1=N\OCCO`, the IC50 in the data set with SH-SY5Y (Homo sapiens, SH-SY5Y, 48 h) was more than 100000 nM; in [6] it was more than 10000 nM.
In the case of `CCN(CC)CCO/N=C1/C(=C2/C(=O)Nc3cc(Br)ccc32)Nc2ccccc21.Cl`, in data set [2], the solubility (thermodynamic) came out at 192 µg/mL. This compound gave a pKa in data set [3] of 9.38. Besides, the IC50 in the data set with SH-SY5Y (Homo sapiens, SH-SY5Y, 48 h) was more than 100000 nM; in [6], 40 nM; in data set [7], 27 nM. The compound also yielded a logD in [4] of 1.19.
As to `CN(CCO/N=C1/C(=C2/C(=O)Nc3cc(Br)ccc32)Nc2ccccc21)CC(O)CO` (stereo unspecified), the IC50 in the data set with SH-SY5Y (Homo sapiens, SH-SY5Y, 48 h) came out at 5800 nM; in data set [6] it was 240 nM; in data set [7], 67 nM.
Take `CN1CCN(CCO/N=C2/C(=C3/C(=O)Nc4cc(Br)ccc43)Nc3ccccc32)CC1`: the IC50 in data set [6] is 400 nM; in data set [7], 7 nM.
`O=C1Nc2cc(Br)ccc2/C1=C1/Nc2ccccc2/C1=N\OCCN(CCO)CCO` yielded a concentration for half-maximal inhibition (IC50) in the data set with SH-SY5Y (Homo sapiens, SH-SY5Y, 48 h) of 6600 nM.
For `O=C1Nc2cc(Br)ccc2/C1=C1/Nc2ccccc2/C1=N\OCCBr`, the IC50 with SH-SY5Y (Homo sapiens, SH-SY5Y, 48 h) is more than 100000 nM; in [6], more than 10000 nM; in data set [7] it was 140 nM.
On to `Cl.O=C1Nc2cc(Br)ccc2/C1=C1/Nc2ccccc2/C1=N\OCCN1CCCC1`, for which the solubility (thermodynamic) in data set [2] amounted to 195 µg/mL. In [3], this compound registered a pKa of 9.18. Also, the IC50 with SH-SY5Y (Homo sapiens, SH-SY5Y, 48 h) is 4200 nM; in [6], 100 nM; in data set [7], 54 nM. This compound also registered a logD in data set [4] of 1.16.
In the case of `O=C1Nc2cc(Br)ccc2/C1=C1/Nc2ccccc2/C1=N\OCCN1CCN(CCOCCO)CC1` [listing 1 of 2 here], the IC50 in data set [1] was found to be 2900 nM; in data set [6], 310 nM; in data set [7], 14 nM.
On to `O=C1Nc2cc(Br)ccc2/C1=C1/Nc2ccccc2/C1=N\OCCN1CCN(CCOCCO)CC1` [listing 2 of 2 here], for which, in the data set on Rat1, the result was Active.
In the case of `Cl.O=C1Nc2cc(Br)ccc2/C1=C1/Nc2ccccc2/C1=N\OCCN(CCO)CCO`, in [1], the IC50 was found to be 320 nM.
Consider `COCCN1CCN(CCO/N=C2/C(=C3/C(=O)Nc4cc(Br)ccc43)Nc3ccccc32)CC1.Cl.Cl`, for which, in [2], the solubility (thermodynamic) worked out at 570 µg/mL. Also, in [3], the pKa was 7.47. Moreover, the IC50 in the data set with SH-SY5Y (Homo sapiens, SH-SY5Y, 48 h) is more than 100000 nM; in [6], 400 nM; in [7], 20 nM. The logD in [4] is 1.9.
Turning to `O=C1Nc2cc(Br)ccc2/C1=C1/Nc2ccccc2/C1=N\OCCN1CCCC1`, the IC50 with SH-SY5Y (sh-sy5y) was found to be 5500 nM; in data set [6], 130 nM; in data set [7] it was 26 nM.
On to `CN1CCN(CCO/N=C2/C(=C3/C(=O)Nc4cc(Br)ccc43)Nc3ccccc32)CC1.Cl.Cl`, for which the thermodynamic solubility in [2] turned out to be 1500 µg/mL. Moreover, in data set [3], the pKa came out at 7.65. Moreover, the IC50 came to 5400 nM in the data set with SH-SY5Y (Homo sapiens, SH-SY5Y, 48 h); 300 nM in data set [6]; 5 nM in data set [7]. Besides, the logD in data set [4] turned out to be 1.74.
Regarding `COCCN1CCN(CCO/N=C2/C(=C3/C(=O)Nc4cc(Br)ccc43)Nc3ccccc32)CC1`, the figures for the IC50 in [6] and in [7] were 500 nM and 11 nM, respectively.
As for `CCN(CC)C(=O)O/N=C1/C(=C2/C(=O)Nc3cc(Br)ccc32)Nc2ccccc21`, the IC50 with SH-SY5Y (Homo sapiens, SH-SY5Y, 48 h) was more than 100000 nM; in [6] it was 10000 nM; in [7], 30 nM.
`O=C1Nc2cc(Br)ccc2/C1=C1/Nc2ccccc2/C1=N\OCCN1CCN(CCO)CC1`: the IC50 in data set [1] was 700 nM.
Consider `O=C1Nc2cc(Br)ccc2/C1=C1/Nc2ccccc2/C1=N\OCC(O)CO` (stereo unspecified), for which the IC50 in the data set on SH-SY5Y (Homo sapiens, SH-SY5Y, 48 h) turned out to be 940 nM; in data set [6] it was 25 nM; in data set [7], 34 nM.

One may read the IC50 as the point on the concentration scale where inhibition reaches its midpoint. One may read the solubility (thermodynamic) as solubility found after equilibrating the solid with the medium. What is called pKa is the negative logarithm of the acid dissociation constant. A low value points to a group that gives up its proton readily. A word on the logD: it is lipophilicity at a set pH, counting ionised and neutral species. A low value points to lower lipophilicity.
